# Results reported in ChEMBL document CHEMBL2021787 (Bioorg Med Chem Lett, 2012).
# Assays:
# HepG2 = assay: Cytotoxicity against human HepG2 cells at 20 to 25 uM after 48 hrs by MTT assay; type: cell-based; conditions: hepg2, 48 h
# How it was run: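 HepG2 cells were seeded at 2500/well and grown 24 h, then exposed to compound for 48 h. MTT (20 µL of a 5 mg/mL stock) was added for 2.5 h at 37 °C, and OD was read at 570 nm. Results are reported as % inhibition at a single concentration.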
# [1] = tested on: Mycobacterium tuberculosis; assay: Antimycobacterial activity against Mycobacterium tuberculosis H37Rv by agar dilution method; type: functional
# How it was run: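 Agar dilution on Middlebrook 7H11 agar supplemented with OADC, following the NCCLS approach, using log-phase M. tuberculosis cultures. Run in triplicate. MIC was taken as the lowest concentration giving complete inhibition of growth.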
# [2] = Cmax in Wistar rat at 10 mg/kg, iv administered as single bolus dose; type: ADME, organism-based; set-up: dose 10 mg/kg, route intravenous; conditions: in vivo
# How it was run: (§1)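 Male Wistar rats given a single iv bolus of 10 mg/kg in 20% propylene glycol, 10% cremophor ELP and 20% N-methylpyrrolidone in normal saline. Plasma was assayed by reverse-phase HPLC with PDA detection. Parameters came from plasma concentration–time data by non-compartmental analysis.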
# [3] = Tmax in Wistar rat at 50 mg/kg, po administered as single dose; type: ADME, organism-based; set-up: dose 50 mg/kg, route oral; conditions: in vivo
# How it was run: (§2)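 Male Wistar rats got a single oral dose of 50 mg/kg as a suspension in 0.25% sodium CMC with Tween 80. Plasma was measured by reverse-phase HPLC with PDA detection and analysed non-compartmentally. AUC covered 10 h. Bioavailability was derived against a separate 10 mg/kg iv bolus dose in the same vehicle system as the iv study.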
# [4] = (§3) AUC (0 to t) in Wistar rat at 50 mg/kg, po administered as single dose; type: ADME, organism-based, Plasma; set-up: dose 50 mg/kg, route oral; conditions: Wistar, plasma; how it was run: as §2
# [5] = Elimination rate constant in Wistar rat at 10 mg/kg, iv administered as single bolus dose; type: ADME, organism-based; set-up: dose 10 mg/kg, route intravenous; conditions: in vivo; how it was run: as §1
# [6] = Volume of distribution in Wistar rat at 10 mg/kg, iv administered as single bolus dose; type: ADME, organism-based; set-up: dose 10 mg/kg, route intravenous; conditions: in vivo; how it was run: as §1
# [7] = Half life in Wistar rat at 10 mg/kg, iv administered as single bolus dose; type: ADME, organism-based; set-up: dose 10 mg/kg, route intravenous; conditions: in vivo; how it was run: as §1
# [8] = (§4) AUC (0 to t) in Wistar rat at 10 mg/kg, iv administered as single bolus dose; type: ADME, organism-based, Plasma; set-up: dose 10 mg/kg, route intravenous; conditions: Wistar, plasma; how it was run: as §1
# [9] = Cmax in Wistar rat at 50 mg/kg, po administered as single dose; type: ADME, organism-based; set-up: dose 50 mg/kg, route oral; conditions: in vivo; how it was run: as §2
# [10] = tested on: Mycobacterium tuberculosis; assay: Ratio of INH MIC to compound MIC for Mycobacterium tuberculosis H37Rv by agar dilution method; type: functional
# [11] = (§5) Oral bioavailability in Wistar rat at 50 mg/kg administered as single dose; type: ADME, organism-based; conditions: Wistar, in vivo; how it was run: as §2
# [12] = Plasma clearance in Wistar rat at 10 mg/kg, iv administered as single bolus dose; type: ADME, organism-based; set-up: dose 10 mg/kg, route intravenous; how it was run: as §1
# Rattus norvegicus [13] = assay: as §3; type: ADME, organism-based, Plasma; set-up: dose 50 mg/kg, route oral; conditions: in vivo; how it was run: as §2
# Rattus norvegicus [14] = assay: as §4; type: ADME, organism-based, Plasma; set-up: dose 10 mg/kg, route intravenous; conditions: in vivo; how it was run: as §1
# Rattus norvegicus [15] = assay: as §5; type: ADME, organism-based; conditions: in vivo; how it was run: as §2
Structure (SMILES),Activity (HepG2) [%],MIC [1],further results
O=C(NN1C(=O)CCSC1c1cccc(OCc2ccccc2)c1)c1ccncc1 (stereo not drawn),12.6,0.24 µM,
O=C(NN1C(=O)CCSC1c1ccc(OCc2ccccc2)cc1)c1ccncc1 (stereo not drawn),8.8,0.12 µM,Cmax [2]: 5290 ng/mL; Tmax [3]: 3 h; AUC(0-t) [4]: 5870 ng·h/mL; k el [5]: 0.000172 s⁻¹; Vd [6]: 1.99 L; half-life [7]: 1.14 h; AUC(0-t) [8]: 7500 ng·h/mL; Cmax [9]: 1310 ng/mL; Ratio [10]: 3; bioavailability [11]: 16.7%; clearance [12]: 22.5 mL/min/kg
O=C(NN1C(=O)CCSC1c1ccccc1)c1ccncc1 (stereo not drawn),10.6,9.9 µM,
O=C(NN1C(=O)CCSC1c1ccc(Cl)cc1)c1ccncc1 (stereo not drawn),26.8,0.575 µM,
O=C(NN1C(=O)CCSC1Cc1ccc([N+](=O)[O-])o1)c1ccncc1 (stereo not drawn),38.6,4.48 µM,
O=C(NN1C(=O)CCSC1c1ccc([N+](=O)[O-])cc1)c1ccncc1 (stereo not drawn),32,1.11 µM,
O=C(NN1C(=O)CCSC1c1ccccc1Br)c1ccncc1 (stereo not drawn),22.2,0.25 µM,
O=C(NN1C(=O)CCSC1c1ccccc1OCc1ccccc1)c1ccncc1 (stereo not drawn),10.6,0.24 µM,
O=C(NN1C(=O)CCSC1c1ccc(Br)cc1)c1ccncc1 (stereo not drawn),18.4,0.5 µM,
COc1ccc(C2SCCC(=O)N2NC(=O)c2ccncc2)cc1 (stereo not drawn),12.6,4.54 µM,
O=C(NN1C(=O)CCSC1c1ccc(C(F)(F)F)cc1)c1ccncc1 (stereo not drawn),20.6,0.13 µM,
O=C(NN1C(=O)CCSC1Cc1ccco1)c1ccncc1 (stereo not drawn),18.6,41.2 µM,
Cc1cccc(C2SCCC(=O)N2NC(=O)c2ccncc2)c1 (stereo not drawn),8.6,9.56 µM,
O=C(NN1C(=O)CCSC1c1cccc(C(F)(F)F)c1)c1ccncc1 (stereo not drawn),26.4,0.52 µM,
CC1(C)CC(=O)C2=C(C1)N(NC(=O)c1ccncc1)C1=C(C(=O)CC(C)(C)C1)C2c1ccccc1OCc1ccccc1,,0.17 µM,
O=C(NN1C(=O)CCSC1c1ccc(F)cc1)c1ccncc1 (stereo not drawn),18.6,0.3 µM,
O=C(NN=C1CCCCC1)c1ccncc1,,0.0004 µM,
CN(C)c1ccc(C2SCCC(=O)N2NC(=O)c2ccncc2)cc1 (stereo not drawn),4.6,8.78 µM,
O=C(NN1C(=O)CCSC1c1ccccc1O)c1ccncc1 (stereo not drawn),8.6,19 µM,
COc1cc(C2SCCC(=O)N2NC(=O)c2ccncc2)cc(OC)c1OC (stereo not drawn),8.6,7.76 µM,

Structure (SMILES),Activity (HepG2) [%],MIC [1],further results
COc1cc(C2SCCC(=O)N2NC(=O)c2ccncc2)ccc1O (stereo not drawn),16.11,8.7 µM,
COc1cccc(C2SCCC(=O)N2NC(=O)c2ccncc2)c1 (stereo not drawn),10.4,9.08 µM,
O=C(NN1C(=O)CCSC1c1ccccc1C(F)(F)F)c1ccncc1 (stereo not drawn),24.2,0.52 µM,
O=C(NNCc1ccccc1)c1ccncc1,,0.2 µg/mL,
CC(C)c1ccc(C2SCCC(=O)N2NC(=O)c2ccncc2)cc1 (stereo not drawn),19,2.14 µM,
O=C(NN1C(=O)CCSC1c1ccccc1Cl)c1ccncc1 (stereo not drawn),20.6,1.15 µM,
O=C(NN1C(=O)CCSC1c1cccc([N+](=O)[O-])c1)c1ccncc1 (stereo not drawn),28.6,0.56 µM,
Cc1ccccc1C1SCCC(=O)N1NC(=O)c1ccncc1 (stereo not drawn),12.6,9.56 µM,
Cc1ccc(C2SCCC(=O)N2NC(=O)c2ccncc2)cc1 (stereo not drawn),12.4,9.56 µM,
C/C(=N\NC(=O)c1ccncc1)c1ccc(NC(=S)Nc2ccc(F)cc2)cc1,,0.45 µM,
O=C(NN1C(=O)CCSC1c1cccc(F)c1)c1ccncc1 (stereo not drawn),16.4,0.6 µM,
COc1ccccc1C1SCCC(=O)N1NC(=O)c1ccncc1 (stereo not drawn),15.2,9.08 µM,
O=C(NN1C(=O)CCSC1c1ccccc1[N+](=O)[O-])c1ccncc1 (stereo not drawn),28.8,2.12 µM,
C/C(=N/NC(=O)c1ccncc1)c1cccc(CN2CCNCC2)c1O,,0.56 µM,
O=C(NN1C(=O)CCSC1c1ccccc1F)c1ccncc1 (stereo not drawn),18.6,0.6 µM,
O=C(c1ccncc1)N1N=CCC1(O)C(F)(F)F (stereo not drawn),,0.77 µM,
NNC(=O)c1ccncc1 [ISONIAZID],10,0.36 µM,Cmax [2]: 298000 ng/mL; Tmax [3]: 2 h; AUCt (Rattus norvegicus [13]): 197090 ng·h/mL; k el [5]: 6.67e-05 s⁻¹; Vd [6]: 0.026 L; AUCt (Rattus norvegicus [14]): 684000 ng·h/mL; Cmax [9]: 52300 ng/mL; F (Rattus norvegicus [15]): 17.36%; clearance [12]: 0.21 mL/min/kg
Cc1c(CN2CCN(c3cccc(C(F)(F)F)c3)CC2)cc(-c2ccccc2)n1NC(=O)c1ccncc1 [SUDOTERB],,0.25 µg/mL,
O=C(NN1C(=O)CCSC1c1cccc(O)c1)c1ccncc1 (stereo not drawn),8.2,9.49 µM,
O=C(NN1C(=O)CCSC1c1ccc(O)cc1)c1ccncc1 (stereo not drawn),10.7,18.9 µM,
